Source: ChEMBL document CHEMBL2046318, “Synthesis and biological evaluation of novel flavonols as potential anti-prostate cancer agents” (Eur J Med Chem, 2012)

What was measured:
CWR22R [1] = assay: Inhibition of androgen receptor expression in human 22Rv1 cells assessed as AR protein level at 10 uM after 72 hrs by densitometry relative to untreated control; assay type: functional; set-up: scale not given: the % may be the effect or the level left
In short: (§1)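 22rv1 cells were seeded at 2 × 10^5 per well, left to adhere overnight, then treated for 72 h at 10 or 20 µM. Cells were lysed in NP-40/deoxycholate/SDS buffer with protease and phosphatase inhibitors. 15 µg protein was run on SDS-PAGE and blotted, then probed with AR, PSA and actin antisera and an HRP secondary. Bands were quantified by densitometry as % of vehicle control, mean of 3–5 replicates with SD.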

CWR22R [2] = assay: Inhibition of prostate specific antigen expression in human 22Rv1 cells assessed as PSA protein level at 20 uM after 72 hrs by densitometry relative to untreated control; assay type: functional; set-up: scale not given: the % may be the effect or the level left; in short: as §1
CWR22R [3] = assay: Antiproliferative activity against human 22Rv1 cells incubated up to 144 hrs by Coulter particle count and size analyzer; assay type: functional, cell-based; settings: 22Rv1, 144 h
In short: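 22rv1 cells in RPMI 1640 with 10% FBS were seeded at 5 × 10^3 per well, left to adhere overnight, then exposed to agents in DMSO (final DMSO <0.1%) for up to 144 h. Cells were trypsinised and counted on a Coulter counter. Cell number as % of DMSO control was plotted against log concentration at 144 h, and the IC50 was taken from the straight-line fit. Mean of 3–6 experiments.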

CWR22R [4] = assay: Inhibition of androgen receptor expression in human 22Rv1 cells assessed as AR protein level at 20 uM after 72 hrs by densitometry relative to untreated control; assay type: functional; set-up: scale not given: the % may be the effect or the level left; in short: as §1
CWR22R [5] = assay: Inhibition of prostate specific antigen expression in human 22Rv1 cells assessed as PSA protein level at 10 uM after 72 hrs by densitometry relative to untreated control; assay type: functional; set-up: scale not given: the % may be the effect or the level left; in short: as §1
CWR22R [6] = assay: Growth inhibition of human 22Rv1 cells at 0.1 uM incubated up to 144 hrs by Coulter particle count and size analyzer; assay type: functional; settings: 22Rv1, 144 h, read-out: GI
CWR22R [7] = assay: Growth inhibition of human 22Rv1 cells at 50 uM incubated up to 144 hrs by Coulter particle count and size analyzer; assay type: functional; settings: 22Rv1, 144 h, read-out: GI
CWR22R [8] = assay: Growth inhibition of human 22Rv1 cells at 0.01 uM incubated up to 144 hrs by Coulter particle count and size analyzer; assay type: functional; settings: 22Rv1, 144 h, read-out: GI

SMILES	Activity (CWR22R [1]) [%]	Activity (CWR22R [2]) [%]	IC50 (CWR22R [3]) [µM]	Activity (CWR22R [4]) [%]	Activity (CWR22R [5]) [%]	inhibition of growth at 0.1 µM (CWR22R [6]) [%]	inhibition of growth at 50 µM (CWR22R [7]) [%]	inhibition of growth at 0.01 µM (CWR22R [8]) [%]
COc1cc(-c2oc3ccccc3c(=O)c2O)cc(OC)c1OC	96	23	3.1	62	21			
O=c1c(O)c(-c2cc(O)c(O)c(O)c2)oc2ccccc12	94	109	7.7	89	110			
COc1cc(-c2oc3ccccc3c(=O)c2OC)cc(OC)c1OC	94	149	2.6	80	167			
COc1cc(OC)cc(-c2oc3ccccc3c(=O)c2O)c1	74	109	12.4	72	133			
COc1cc(-c2oc3ccc(F)cc3c(=O)c2O)cc(OC)c1OC	91	5	3.3	75	14			
COc1cc(-c2oc3ccccc3c(=O)c2F)cc(OC)c1OC	110	63	> 40	125	63	46	48	18
COc1cc(-c2oc3cc(F)ccc3c(=O)c2O)cc(OC)c1OC	112	22	4	75	37			
O=c1c(O)c(-c2cc(O)c(O)c(O)c2)oc2cc(F)ccc12	100	106	11.6	94	111			
COc1cc(-c2oc3cc(F)cc(F)c3c(=O)c2O)cc(OC)c1OC	100	68	5.9	103	95			
O=c1c(O)c(-c2cc(O)c(O)c(O)c2)oc2cc(F)cc(F)c12	118	132	6.3	90	134			
COc1ccc(-c2oc3cc(F)cc(F)c3c(=O)c2O)cc1OC	110	88	7.4	94	78			
O=c1c(O)c(-c2ccc(O)c(O)c2)oc2cc(F)cc(F)c12	116	22	16.3	86	61			
COc1ccc(-c2oc3cc(F)cc(F)c3c(=O)c2O)cc1	115	66	15.8	111	85			
O=c1c(O)c(-c2ccc(O)cc2)oc2cc(F)cc(F)c12	136	33	28.7	96	77			
COc1ccc(-c2oc3cc(F)ccc3c(=O)c2O)cc1OC	129	70	> 40	120	78			
O=c1c(O)c(-c2ccc(O)c(O)c2)oc2cc(F)ccc12	108	18	9.2	59	21			
COc1ccc(-c2oc3cc(F)ccc3c(=O)c2O)cc1	112	62	7.1	104	70			
O=c1c(O)c(-c2ccc(O)cc2)oc2cc(F)ccc12	129	3	8.4	64	32			
COc1cccc(-c2oc3ccccc3c(=O)c2O)c1	64	13	5.3	23	27			
COc1ccc(-c2oc3ccccc3c(=O)c2O)cc1	71	115	30.5	61	127			
COc1ccc(-c2oc3ccccc3c(=O)c2O)cc1OC [3-HYDROXY-3',4'-DIMETHOXYFLAVONE]	63	56	12.3	81	61			
O=c1c(O)c(-c2ccc(O)c(O)c2)oc2cc(O)ccc12 [FISETIN]	109	44	25.9	101	51			
O=c1c(O)c(-c2ccccc2)oc2ccccc12 [FLAVONOL]	100	80	14.9	92	124			
O=c1c(O)c(-c2ccc(O)cc2)oc2cc(O)cc(O)c12 [KAEMPFEROL]	128	37	> 40	131	33			
O=c1c(O)c(-c2cc(O)c(O)c(O)c2)oc2cc(O)cc(O)c12 [MYRICETIN]	119	121	13.1	114	110			
O=c1c(O)c(-c2ccc(O)c(O)c2)oc2cc(O)cc(O)c12 [QUERCETIN]	114	31	15.5	120	40			
O=c1c(O)c(-c2ccc(O)cc2)oc2cc(O)ccc12 [RESOKAEMPFEROL]	141	39	30.2	125	47			
O=c1c(O)c(-c2cc(O)c(O)c(O)c2)oc2cc(O)ccc12 [ROBINETIN]	84	111	7.1	102	69			
